B1: Osa-1-4 twister ribozyme (parent)
chain: CCGCCUAACACUGCCAAUGCCGGUCCCAAGCCCGGAUAAAAGUGGAGGGGGCGG

From the RNAGym collection of RNA variant scans (doi:10.1002/anie.201605470) come the findings set out here.

The variants in this data set derive from B1. Nature of the data set: self-cleavage, relative activity (ratio to wild type); higher = more cleavage; co-transcriptional. The method in brief: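 A DNA template encoding a 54-nucleotide twister ribozyme from Oryza sativa was made so that each of the 48 positions downstream of the cleavage site carried 97 % wild-type base and 1 % of each other base. Transcription in vitro ran for 2 h at 37 °C, during which the ribozyme could cleave itself. Reverse transcription used a template-switching oligonucleotide, and the products were PCR-amplified and deep-sequenced. Each read was scored as cleaved or uncleaved by whether upstream sequence was present, and relative activity is the fraction cleaved normalised to wild type.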
C26U G50A: the self-cleavage worked out at 0.92.

In the case of C26U G50C, the self-cleavage stood at 0.26.

Turning to C26U G50U, the self-cleavage stood at 0.52.

Regarding C26G G30U, the self-cleavage was 0.03.

Take C26G G30C: the self-cleavage worked out at 0.05.

Consider C26G G30A, for which the self-cleavage was 0.06.

As for C27A G47U, the self-cleavage turned out to be 0.83.

As to C27A G47C, the self-cleavage came out at 0.36.

On to C27A G47A, for which the self-cleavage is 0.24.

C26A G54C: the self-cleavage was 0.05.

Consider C26A G54A, for which the self-cleavage is 0.06.

Turning to C26A G54U, the self-cleavage was found to be 0.12.

As for C27A G49C, the self-cleavage is 0.03.

Turning to C27A G49U, the self-cleavage turned out to be 0.04.

C27A G49A: the self-cleavage was 0.04.

Take C26U G30A: the self-cleavage was 0.03.

Take C26U G30U: the self-cleavage stood at 0.03.

On to C26U G30C, for which the self-cleavage was determined as 0.04.

Take C26U C27A: the self-cleavage was found to be 0.07.

Consider C26U C27G, for which the self-cleavage amounted to 0.06.

In the case of C26U C27U, the self-cleavage stood at 0.24.

With C26G C27A, the self-cleavage was 0.05.

As to C26G C27U, the self-cleavage amounted to 0.07.

Regarding C26G C27G, the self-cleavage was determined as 0.11.

On to C27A C31A, for which the self-cleavage amounted to 0.06.

On to C27A C31U, for which the self-cleavage stood at 0.09.

As to C27A C31G, the self-cleavage is 0.04.

On to C27G C9U, for which the self-cleavage turned out to be 0.05.

For the variant C27G C9A, the self-cleavage stood at 0.03.

Consider C27G C9G, for which the self-cleavage was 0.07.

For the variant C26G C32G, the self-cleavage amounted to 0.09.

For the variant C26G C32U, the self-cleavage was 0.04.

In the case of C26G C32A, the self-cleavage is 0.03.

As for C26U G22U, the self-cleavage turned out to be 0.74.

Regarding C26U G22A, the self-cleavage came to 0.91.

For the variant C26U G22C, the self-cleavage is 0.08.

Take C27G G22A: the self-cleavage came to 0.05.

In the case of C27G G22U, the self-cleavage is 0.04.

C27G G22C: the self-cleavage was determined as 0.03.

As for C27G C33A, the self-cleavage was determined as 0.03.

Consider C27G C33U, for which the self-cleavage was 0.05.

As to C27G C33G, the self-cleavage was found to be 0.05.

On to C27A U12C, for which the self-cleavage came to 0.06.

As to C27A U12A, the self-cleavage is 0.07.

Turning to C27A U12G, the self-cleavage was found to be 0.11.

Consider C26G G23A, for which the self-cleavage amounted to 0.08.

C26G G23U: the self-cleavage was found to be 0.02.

Take C26G G23C: the self-cleavage is 0.04.

As to C26U C31A, the self-cleavage stood at 0.05.

Consider C26U C31G, for which the self-cleavage was 0.07.

Turning to C26U C31U, the self-cleavage stood at 0.16.

In the case of C26U G47C, the self-cleavage is 0.07.

C26U G47A: the self-cleavage is 0.08.

For C26U G47U, the self-cleavage was 0.06.

Consider C26U G48A, for which the self-cleavage turned out to be 0.82.

For C26U G48U, the self-cleavage stood at 0.08.

On to C26U G48C, for which the self-cleavage turned out to be 0.1.

On to C26A G48C, for which the self-cleavage was 0.1.

For C26A G48U, the self-cleavage turned out to be 0.7.

With C26A U43C, the self-cleavage is 0.04.

For the variant C26A U43G, the self-cleavage came out at 0.04.

Turning to C26A U43A, the self-cleavage was 0.05.

With C27G G47C, the self-cleavage was 0.86.

C27G G47U: the self-cleavage stood at 0.21.

With C27G G47A, the self-cleavage stood at 0.15.

As to C26G U43A, the self-cleavage is 0.09.

For the variant C26G U43G, the self-cleavage was 0.07.

Take C26G U43C: the self-cleavage was found to be 0.07.

For the variant C26A G50C, the self-cleavage was 0.05.

C26A G50A: the self-cleavage turned out to be 0.07.

With C26A G50U, the self-cleavage amounted to 0.05.

Regarding C26A U18A, the self-cleavage was found to be 0.05.

Regarding C26A U18C, the self-cleavage worked out at 0.06.

On to C26A U18G, for which the self-cleavage turned out to be 0.12.

With C26A U37C, the self-cleavage was 0.07.

For the variant C26A U37G, the self-cleavage came to 0.07.

For the variant C26A U37A, the self-cleavage came to 0.05.

Consider C26U G34C, for which the self-cleavage worked out at 0.56.

In the case of C26U G34U, the self-cleavage was found to be 0.83.

In the case of C26U G34A, the self-cleavage worked out at 0.92.

Take C27A G54C: the self-cleavage was 0.11.

Turning to C27A G54U, the self-cleavage worked out at 0.35.

Take C27A G54A: the self-cleavage is 0.12.

As to C26U C32G, the self-cleavage is 0.27.

Take C26U C32A: the self-cleavage is 0.06.

C26U C32U: the self-cleavage stood at 0.09.

As to C26A U12C, the self-cleavage was found to be 0.03.

For C26A U12G, the self-cleavage amounted to 0.04.

Consider C26A U12A, for which the self-cleavage came to 0.04.

Regarding C26G G44C, the self-cleavage was 0.09.

As for C26G G44U, the self-cleavage was 0.08.

Take C26G G44A: the self-cleavage was found to be 0.09.

Consider C27G G13U, for which the self-cleavage amounted to 0.01.

Take C27G G13A: the self-cleavage was found to be 0.03.

Consider C27G G13C, for which the self-cleavage is 0.01.

Turning to C26U U18G, the self-cleavage turned out to be 0.93.

Regarding C26U U18C, the self-cleavage is 0.88.

In the case of C26U U18A, the self-cleavage was 0.88.

In the case of C26U G45U, the self-cleavage was 0.04.

As to C26U G45A, the self-cleavage worked out at 0.07.

As for C26U G45C, the self-cleavage was found to be 0.04.

C27G: the self-cleavage is 0.13.

As to C27A, the self-cleavage turned out to be 0.37.

In the case of C27G G44A, the self-cleavage amounted to 0.06.

As to C27G G44C, the self-cleavage amounted to 0.08.

Take C27G G44U: the self-cleavage stood at 0.05.

Take C27A G34C: the self-cleavage is 0.09.

For the variant C27A G34U, the self-cleavage came to 0.17.

As to C27A G34A, the self-cleavage came to 0.18.

On to C26U U24G, for which the self-cleavage turned out to be 0.04.

On to C26U U24A, for which the self-cleavage worked out at 0.06.

As to C26U U24C, the self-cleavage amounted to 0.07.

C27A C33U: the self-cleavage stood at 0.1.

In the case of C27A C33A, the self-cleavage was 0.09.

Turning to C27A C33G, the self-cleavage came out at 0.04.

Consider C27A G19C, for which the self-cleavage worked out at 0.03.

With C27A G19U, the self-cleavage was found to be 0.04.

As for C27A G19A, the self-cleavage is 0.09.

As to C26G G13C, the self-cleavage worked out at 0.01.

Regarding C26G G13U, the self-cleavage was found to be 0.01.

With C26G G13A, the self-cleavage is 0.03.

Regarding C26A G51A, the self-cleavage was found to be 0.06.

Consider C26A G51C, for which the self-cleavage was 0.02.

As to C26A G51U, the self-cleavage amounted to 0.04.

Regarding C26U G54C, the self-cleavage came to 0.3.

Regarding C26U G54U, the self-cleavage is 0.62.

With C26U G54A, the self-cleavage was found to be 0.38.

Turning to C27A U43G, the self-cleavage was 0.15.

Take C27A U43A: the self-cleavage amounted to 0.1.

Consider C27A U43C, for which the self-cleavage stood at 0.1.

In the case of C26G G53A, the self-cleavage worked out at 0.11.

For C26G G53U, the self-cleavage was 0.06.

Turning to C26G G53C, the self-cleavage worked out at 0.03.

As for C27G G34U, the self-cleavage was found to be 0.08.

On to C27G G34A, for which the self-cleavage came out at 0.07.

In the case of C27G G34C, the self-cleavage turned out to be 0.05.

Consider C27A G50U, for which the self-cleavage was 0.1.

As for C27A G50C, the self-cleavage is 0.08.

As for C27A G50A, the self-cleavage turned out to be 0.22.

In the case of C26U U37C, the self-cleavage came to 1.

C26U U37G: the self-cleavage worked out at 1.03.

For C26U U37A, the self-cleavage was determined as 0.79.

Regarding C26G U24A, the self-cleavage amounted to 0.04.

Regarding C26G U24G, the self-cleavage was 0.02.

Consider C26G U24C, for which the self-cleavage was determined as 0.04.

As to C26G G45C, the self-cleavage amounted to 0.03.

C26G G45A: the self-cleavage stood at 0.05.

With C26G G45U, the self-cleavage turned out to be 0.02.

In the case of C27A G23U, the self-cleavage was found to be 0.04.

Turning to C27A G23A, the self-cleavage was determined as 0.06.

Take C27A G23C: the self-cleavage was 0.03.

Turning to C26U U43A, the self-cleavage turned out to be 0.32.

Take C26U U43G: the self-cleavage turned out to be 0.15.

As to C26U U43C, the self-cleavage was found to be 0.14.

For C26G G48U, the self-cleavage is 0.08.

In the case of C26G G48C, the self-cleavage was determined as 0.74.

C26G G48A: the self-cleavage was determined as 0.06.

With C26G G35A, the self-cleavage was 0.08.

Consider C26G G35C, for which the self-cleavage was 0.07.

In the case of C26G G35U, the self-cleavage amounted to 0.09.

For C26A U24G, the self-cleavage is 0.01.

Take C26A U24A: the self-cleavage came out at 0.03.

With C26A U24C, the self-cleavage turned out to be 0.02.

Turning to C27G C32A, the self-cleavage is 0.02.

Regarding C27G C32U, the self-cleavage stood at 0.05.

Consider C27G C32G, for which the self-cleavage is 0.05.

Consider C26U C9A, for which the self-cleavage stood at 0.26.
